Assay type in all cases: functional
A short description of test [1]: Ratio of potentiation of aztreonam (AZT) with 10% horse serum to without serum. The method, boiled down:
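Ratio of aztreonam MPC8 with 10% horse serum to MPC8 without serum, both from Mueller–Hinton broth microdilution against PAM1723 (10^6 CFU/mL, 18 h, 37 °C, visual growth read-out).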

Test [2] relates to Pseudomonas aeruginosa. Briefly: Minimum Potentiation Concentration of EPI required to achieve an 8-fold reduction in antibiotic MIC of AZT against MexAB-OprM pump system in Pseudomonas aeruginosa with 10% horse serum. The procedure, abridged: (§1)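 Broth microdilution in Mueller–Hinton broth, P. aeruginosa PAM1723, starting inoculum 10^6 CFU/mL, 18 h at 37 °C; run with and without 10% horse serum. Aztreonam MIC read by visual growth; MPC8 taken as lowest inhibitor concentration giving 8-fold reduction of aztreonam MIC.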

For test [3], the system named is Pseudomonas aeruginosa. The test can be described thus: Minimum Potentiation Concentration of EPI required to achieve an 8-fold reduction in antibiotic MIC of AZT against MexAB-OprM pump system in Pseudomonas aeruginosa without horse serum. The method, boiled down:
as §1

The subject of test [4] is Pseudomonas aeruginosa. Briefly: Minimum Potentiation Concentration of EPI required to achieve an 8-fold reduction in antibiotic MIC of levofloxacin against MexABOprMover-expressing strain of Pseudomonas aeruginosa. The method, boiled down:
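P. aeruginosa PAM1723 in Mueller–Hinton broth, broth microdilution per NCCLS M7-A4, starting inoculum 10^6 CFU/mL, inhibitor titrated with levofloxacin; 18 h at 37 °C. Levofloxacin MIC read at 70% growth inhibition by OD 595 nm. Value is the inhibitor concentration giving an 8-fold drop in levofloxacin MIC, measured without serum.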

Ratio and MPC8 data for 15 molecules are collected here from ChEMBL document CHEMBL1136457, “MexAB-OprM-specific efflux pump inhibitors in Pseudomonas aeruginosa. Part 1: discovery and early strategies for lead optimization” (2003).

Molecules are shown by their SMILES.

`CC(C)c1csc(/C=C/c2cccc(NC(=O)[C@H]3OC(C)(C)O[C@@H]3C(=O)O)c2)n1`: the Ratio in test [1] stood at 4. Moreover, the MPC8 in test [2] was 20 µg/mL; in test [3] it was 5 µg/mL.
For `CC(C)c1csc(/C=C/c2cccc(NC(=O)Cc3ccccc3C(=O)O)c2)n1`, in that order: more than 16, 10 µg/mL and “<=0.63 ug ml-1”.
For `CC(C)c1csc(/C=C/c2cccc(NC(=O)[C@@H]3OC(C)(C)O[C@H]3C(=O)O)c2)n1`, the Ratio in test [1] amounted to 2. The MPC8 in test [2] was 40 µg/mL; in test [3], 20 µg/mL.
Turning to `O=C(Cc1ccccc1C(=O)O)Nc1cccc(/C=C/c2nc(C(F)(F)C(F)(F)F)cs2)c1`, in test [1], the Ratio is 32. Also, the MPC8 in test [2] was 80 µg/mL; in test [3] it was 2.5 µg/mL.
Consider `CC(C)c1csc(/C=C/c2cncc(NC(=O)Cc3ccccc3C(=O)O)c2)n1`, for which the MPC8 was determined as 2.5 µg/mL in test [4], 10 µg/mL in test [2] and 5 µg/mL in test [3]. The Ratio in test [1] amounted to 2.
Consider `CC(C)c1csc(/C=C/c2cccc(NC(=O)C(O)c3ccccc3C(=O)O)c2)n1` (configuration not stated), for which the Ratio in test [1] worked out at 16. The MPC8 in test [2] amounted to 40 µg/mL; in test [3] it was 2.5 µg/mL.
For `COC(C(=O)Nc1cccc(/C=C/c2nc(C(C)C)cs2)c1)c1ccccc1C(=O)O` (configuration not stated), the MPC8 in test [4] worked out at 10 µg/mL; in test [2], 160 µg/mL; in test [3], 20 µg/mL. Further, in test [1], the Ratio was found to be 8.
On to `CC(C)c1csc(COc2ccnc(NC(=O)Cc3ccccc3C(=O)O)c2)n1`, for which the Ratio in test [1] is 2. For the same molecule, the MPC8 in test [2] stood at 5 µg/mL; in test [3] it was 2.5 µg/mL.
The corresponding values for `O=C(Cc1ccccc1C(=O)O)Nc1cccc(/C=C/c2nc(-c3ccccc3)cs2)c1` are 32, 40 µg/mL and 1.25 µg/mL.
As to `CC(C)c1csc(CCc2ccnc(NC(=O)Cc3ccccc3C(=O)O)c2)n1`, the MPC8 came to 2.5 µg/mL in test [4], 10 µg/mL in test [2] and 5 µg/mL in test [3]. In addition, the Ratio in test [1] amounted to 2.
In the case of `CC(C)c1csc(/C=C/c2ccnc(NC(=O)Cc3ccccc3C(=O)O)c2)n1`, the MPC8 in test [4] was 0.31 µg/mL; in test [2], 10 µg/mL; in test [3], more than 10 µg/mL.
For `CC(C)c1csc(/C=C/c2cccc(NC(=O)Cc3ccccc3C(=O)O)n2)n1`, the MPC8 in test [4] is more than 80 µg/mL; in test [2], 80 µg/mL; in test [3] it was 20 µg/mL. The Ratio in test [1] was 4.
For the molecule `CCC(C)(C(N)=O)c1csc(/C=C/c2cccc(NC(=O)Cc3ccccc3C(=O)O)c2)n1` (configuration not stated), the MPC8 in test [4] came to 80 µg/mL; in test [2] it was 40 µg/mL; in test [3] it was 20 µg/mL. Further, the Ratio in test [1] amounted to 2.
For `CC(C)(C)c1csc(/C=C/c2cccc(NC(=O)Cc3ccccc3C(=O)O)c2)n1`, in that order: 0.63 µg/mL, 20 µg/mL, “<=0.63 ug ml-1” and more than 32.
The corresponding values for `CC(C)(C)c1csc(/C=C/c2cccc(NC(=O)Cc3ncccc3C(=O)O)c2)n1` are 1.25 µg/mL, 20 µg/mL, 2.5 µg/mL and 8.
